From ChEMBL document CHEMBL1144173, “1-Benzylbenzimidazoles: the discovery of a novel series of bradykinin B(1) receptor antagonists” (Bioorg Med Chem Lett, 2008)
Values after ≈ are worked out from the molar mass of the structure shown.

Key:
[1] = Oral bioavailability in rat at 10 mg/kg; assay type: ADME, organism-based; settings: in vivo
B1 bradykinin receptor [2] = target: T1, B1 bradykinin receptor (Rattus norvegicus, UniProt P97583); assay: Antagonist activity at rat bradykinin B1 receptor; assay type: functional
T1 sequence (P97583 whole entry): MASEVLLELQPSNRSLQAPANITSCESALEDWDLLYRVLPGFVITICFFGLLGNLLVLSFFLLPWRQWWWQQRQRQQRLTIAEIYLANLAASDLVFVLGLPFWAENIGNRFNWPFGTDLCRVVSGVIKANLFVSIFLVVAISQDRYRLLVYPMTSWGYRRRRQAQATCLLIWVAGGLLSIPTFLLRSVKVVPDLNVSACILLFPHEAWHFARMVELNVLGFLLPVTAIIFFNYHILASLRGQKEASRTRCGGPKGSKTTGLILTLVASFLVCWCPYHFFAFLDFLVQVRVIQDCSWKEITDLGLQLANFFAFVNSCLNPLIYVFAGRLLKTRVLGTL
Summary of the method: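 Rat B1 receptor tested in the same way as the cynomolgus assay: FLIPR Ca2+ transients with inhibition of DAKD-induced fluorescence measured across multiple compound concentrations to derive functional IC50.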

B1 bradykinin receptor [3] = target: T2, B1 bradykinin receptor (Homo sapiens, UniProt P46663); assay: Inhibition of human bradykinin B1 receptor
T2 sequence (P46663 whole entry): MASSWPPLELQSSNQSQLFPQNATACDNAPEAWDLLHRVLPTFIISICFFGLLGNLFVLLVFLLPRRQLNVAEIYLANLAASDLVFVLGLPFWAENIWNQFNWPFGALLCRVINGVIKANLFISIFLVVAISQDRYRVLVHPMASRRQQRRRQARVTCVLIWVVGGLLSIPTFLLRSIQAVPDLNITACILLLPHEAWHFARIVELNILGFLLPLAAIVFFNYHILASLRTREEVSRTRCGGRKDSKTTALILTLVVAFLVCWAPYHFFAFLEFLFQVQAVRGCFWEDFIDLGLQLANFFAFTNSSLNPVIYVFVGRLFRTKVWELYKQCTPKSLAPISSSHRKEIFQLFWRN

MDCK [4] = assay: Ratio of permeability from basolateral to apical over apical to basolateral side of MDCK cells expressing MDR1; assay type: ADME, cell-based, Canis lupus familiaris; settings: dog
Summary of the method: (§1)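 MDR1-transfected MDCK cell monolayer. Apparent permeability (Papp) measured in the apical-to-basolateral and basolateral-to-apical directions. The A-to-B Papp is reported as passive permeability, and the efflux ratio is Papp(B→A)/Papp(A→B).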

MDR1 = assay: Passive permeability from apical to basolateral side of MDCK cells expressing MDR1; assay type: ADME, cell-based, Canis lupus familiaris; settings: dog; summary of the method: as §1
B1 bradykinin receptor [5] = target: T3, B1 bradykinin receptor (Macaca fascicularis, UniProt Q3BCU0); assay: Antagonist activity at Cynomolgus monkey bradykinin B1 receptor expressed in CHO cells assessed as calcium transient by FLIPR assay; assay type: functional, cell-based
T3 sequence (Q3BCU0 whole entry): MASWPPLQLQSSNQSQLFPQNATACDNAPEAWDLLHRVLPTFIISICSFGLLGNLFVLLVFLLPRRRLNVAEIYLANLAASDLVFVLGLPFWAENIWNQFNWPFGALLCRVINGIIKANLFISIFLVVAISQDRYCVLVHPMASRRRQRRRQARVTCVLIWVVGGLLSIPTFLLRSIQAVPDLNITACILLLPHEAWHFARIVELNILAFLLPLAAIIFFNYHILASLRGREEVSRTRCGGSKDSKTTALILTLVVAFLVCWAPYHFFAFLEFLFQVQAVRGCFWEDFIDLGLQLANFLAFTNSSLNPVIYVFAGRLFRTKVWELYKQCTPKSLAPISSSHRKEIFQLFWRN

MDCK [6] = assay: Ratio of permeability from basolateral to apical over apical to basolateral side of MDCK cells expressing MDR1 in presence of cyclosporine; assay type: ADME, cell-based, Canis lupus familiaris; settings: dog
Summary of the method: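 MDR1-transfected MDCK monolayer run with 25 µM cyclosporine as P-gp inhibitor. Efflux ratio is Papp basolateral-to-apical divided by Papp apical-to-basolateral.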

Liver microsomes = assay: Metabolic stability in rat liver microsomes at 1 uM after 10 mins by LC-MS analysis in presence of NADPH; assay type: ADME, Microsome
Summary of the method: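 Pooled male rat liver microsomes at 0.5 mg/ml with compound at 1 µM, 37 °C. Reaction started with NADPH, and aliquots taken at 0 and 10 min. Percent parent remaining is the 10-min/0-min signal ratio, corrected by internal standard recovery.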

[7] = Aqueous solubility at pH 7.4; assay type: physicochemical

SMILES	IC50 (B1 bradykinin receptor [5])	also measured
CCCN1C(=O)C(NC(=O)Nc2ccc(N3CCN(c4ccncc4)CC3)cc2)N=C(CCc2ccccc2)c2ccccc21 (stereo not given)		bioavailability [1]: < 4%; Ki (B1 bradykinin receptor [2]): 0.00092 µM; Ki (B1 bradykinin receptor [3]): 0.00059 µM
CN(Cc1ccc(C#N)cc1)C(=O)CNC(=O)c1nc2ccccc2n1Cc1ccccc1	> 5 µM	Ratio (MDCK [4]): 3; Papp A→B (MDR1): 7 ×10⁻⁶ cm/s
CN1CCC(N2CCN(C(=O)[C@H]3CCCN3C(=O)c3nc4ccccc4n3Cc3ccccc3)CC2)CC1	3.22 µM	
CN1CCC(N2CCN(C(=O)[C@@H]3CCCN3C(=O)c3nc4ccccc4n3Cc3ccccc3)CC2)CC1	0.884 µM	
CN(Cc1ccc(C(N)=O)cc1)C(=O)CNC(=O)c1nc2ccccc2n1Cc1ccccc1	> 5 µM	
O=C(CCNC(=O)c1nc2ccccc2n1Cc1ccccc1)Nc1ccc2nc[nH]c2c1	0.744 µM	
CCN(CC(=O)N1CCN(c2ccncc2)CC1)Cc1nc2ccccc2n1Cc1ccccc1	> 5 µM	
CCN(CC(=O)N1CCN(C2CCN(C)CC2)CC1)Cc1nc2ccccc2n1Cc1ccccc1	> 5 µM	
O=C(NCCC(=O)N1CCC2(CCOCC2)CC1)c1nc2ccccc2n1Cc1ccccc1	1.99 µM	
CN1CCC2(CCN(C(=O)CCNC(=O)c3nc4ccccc4n3Cc3ccccc3)CC2)C1	2.91 µM	
O=C1NCC2(CCN(C(=O)CCNC(=O)c3nc4ccccc4n3Cc3ccccc3)CC2)O1	> 5 µM	
CN1CCC(N2CCN(C(=O)C3CCN(C(=O)c4nc5ccccc5n4Cc4ccccc4)CC3)CC2)CC1	4.02 µM	
CN(Cc1ccc(C2=NCCN2)cc1)C(=O)C1CCN(C(=O)c2nc3ccccc3n2Cc2ccccc2)CC1	0.188 µM	
O=C(NCCC(=O)N1CCN(c2ccncc2)CC1)c1nc2ccccc2n1Cc1ccccc1	0.962 µM	
CN(Cc1ccc(C2=NCCN2C)cc1)C(=O)CNC(=O)c1nc2ccccc2n1Cc1ccccc1	0.014 µM	
Cc1nc(-c2ccc(CN(C)C(=O)CNC(=O)c3nc4ccccc4n3Cc3ccccc3)cc2)no1	0.718 µM	
CN(Cc1ccc(C2=NCCN2)cc1)C(=O)CCNC(=O)c1nc2ccccc2n1Cc1ccccc1	0.054 µM	
O=C(c1nc2ccccc2n1Cc1ccccc1)N1CCN(c2ccncc2)CC1	> 5 µM	
CN(Cc1ccc(-n2ccnc2)cc1)C(=O)CNC(=O)c1nc2ccccc2n1Cc1ccccc1	0.626 µM	
CN1CCC(N2CCN(C(=O)c3nc4ccccc4n3Cc3ccccc3)CC2)CC1	> 5 µM	
CCC(NC(=O)c1nc2ccccc2n1Cc1ccccc1)C(=O)N1CCN(C2CCN(C)CC2)CC1 (stereo not given)	1.3 µM	
CC(C)N(CC(=O)N1CCN(c2ccncc2)CC1)C(=O)c1nc2ccccc2n1Cc1ccccc1	> 5 µM	
O=C(CCNC(=O)c1nc2ccccc2n1Cc1ccccc1)Nc1ccc2cn[nH]c2c1	0.524 µM	
CN(Cc1ccc(CN2CCCCC2)cc1)C(=O)CNC(=O)c1nc2ccccc2n1Cc1ccccc1	0.196 µM	
CN(Cc1ccc(C2=NCCN2)cc1)C(=O)CNC(=O)c1nc2ccccc2n1Cc1ccccc1	0.005 µM	IC50 (B1 bradykinin receptor [2]): 0.155 µM; Ratio (MDCK [4]): 23; Ratio (MDCK [6]): 1.5; Papp A→B (MDR1): 1 ×10⁻⁶ cm/s

SMILES	IC50 (B1 bradykinin receptor [5])	also measured
CCC(NC(=O)c1nc2ccccc2n1Cc1ccccc1)C(=O)N1CCN(c2ccncc2)CC1 (stereo not given)	> 5 µM	
CCCN(CC(=O)N1CCN(c2ccncc2)CC1)C(=O)c1nc2ccccc2n1Cc1ccccc1	0.355 µM	IC50 (B1 bradykinin receptor [2]): 0.396 µM
CCCN(CC(=O)N1CCN(C2CCN(C)CC2)CC1)C(=O)c1nc2ccccc2n1Cc1ccccc1	0.018 µM	IC50 (B1 bradykinin receptor [2]): 0.023 µM
CN1CCC(N2CCN(C(=O)CCNC(=O)c3nc4ccccc4n3Cc3ccccc3)CC2)CC1	0.601 µM	
CN(Cc1ccc(-c2ccccn2)cc1)C(=O)CNC(=O)c1nc2ccccc2n1Cc1ccccc1	0.407 µM	
CN(Cc1ccc(-c2nccs2)cc1)C(=O)CNC(=O)c1nc2ccccc2n1Cc1ccccc1	1.17 µM	
CN(Cc1ccc(-c2cc[nH]n2)cc1)C(=O)CNC(=O)c1nc2ccccc2n1Cc1ccccc1	2.13 µM	
O=C(CCNC(=O)c1nc2ccccc2n1Cc1ccccc1)Nc1ccc(C2=NCCN2)nc1	0.002 µM	IC50 (B1 bradykinin receptor [2]): 0.0008 µM; Ratio (MDCK [4]): 42
O=C(NCC(=O)N1CCN(c2ccncc2)CC1)c1nc2ccccc2n1Cc1ccccc1	0.31 µM	IC50 (B1 bradykinin receptor [2]): 0.417 µM
CN(Cc1ccc(-c2nnn[nH]2)cc1)C(=O)CNC(=O)c1nc2ccccc2n1Cc1ccccc1	> 5 µM	
CN(CC(=O)N1CCN(c2ccncc2)CC1)C(=O)c1nc2ccccc2n1Cc1ccccc1	1.18 µM	
CCN(CC(=O)N1CCN(c2ccncc2)CC1)C(=O)c1nc2ccccc2n1Cc1ccccc1	0.278 µM	
CC(C)N(CC(=O)N1CCN(C2CCN(C)CC2)CC1)C(=O)c1nc2ccccc2n1Cc1ccccc1	0.465 µM	
CCN(CC(=O)N(C)Cc1ccc(C2=NCCN2)cc1)C(=O)c1nc2ccccc2n1Cc1ccccc1	0.006 µM	IC50 (B1 bradykinin receptor [2]): 0.345 µM
O=C([C@H]1CCCN1C(=O)c1nc2ccccc2n1Cc1ccccc1)N1CCN(c2ccncc2)CC1	4.07 µM	
O=C([C@@H]1CCCN1C(=O)c1nc2ccccc2n1Cc1ccccc1)N1CCN(c2ccncc2)CC1	> 5 µM	
CN(C)C(=O)c1ccc(CN(C)C(=O)CNC(=O)c2nc3ccccc3n2Cc2ccccc2)cc1	> 5 µM	
CN1CCC(N2CCN(C(=O)CN(C)C(=O)c3nc4ccccc4n3Cc3ccccc3)CC2)CC1	0.268 µM	
CN1CCC2(CC1)CCN(C(=O)CCNC(=O)c1nc3ccccc3n1Cc1ccccc1)CC2	> 5 µM	
CN(Cc1ccc(-c2ncccn2)cc1)C(=O)CNC(=O)c1nc2ccccc2n1Cc1ccccc1	0.33 µM	
CN1CCC(N2CCN(C(=O)CNC(=O)c3nc4ccccc4n3Cc3ccccc3)CC2)CC1	0.686 µM	
Cc1c(C(=O)NCCC2CCN(C3CCN(C)CC3)CC2)n[nH]c1NC(=O)c1ccccc1Cl		IC50 (B1 bradykinin receptor [3]): 0.0018 µM
O=C(c1nc2ccccc2n1Cc1ccccc1)N1CCC(C(=O)N2CCN(c3ccncc3)CC2)CC1	2.31 µM	
CN(Cc1ccc(C2=NCCN2)cc1)C(=O)c1nc2ccccc2n1Cc1ccccc1	1.02 µM	
CCN(CC(=O)N1CCN(C2CCN(C)CC2)CC1)C(=O)c1nc2ccccc2n1Cc1ccccc1	0.016 µM	bioavailability [1]: < 5%; IC50 (B1 bradykinin receptor [2]): 0.015 µM; Stability (Liver microsomes): Stable; Ratio (MDCK [4]): 55; Papp A→B (MDR1): 0.6 ×10⁻⁶ cm/s; solubility [7]: 120 µg/mL (≈ 239 µM)
